A selection: hits, their analogues and other compounds. The true share with any hit is near 2.9%.
ATG4B inhibitor = blocks human ATG4B protease cleavage of LC3 substrate; Q9Y4P1; ATG4B cleavage of LC3-PLA2, NBD-HPC fluorescence, 1 h; inhibition, % at 8.33 µM; 0.51% of 340,000 active; in the data active = inhibition above about 40%
MEKK2 WT-MEK5 = raises or lowers MEK5 binding to wildtype human MEKK2 PB1 domain; Q9Y2U5; bead flow cytometry, Alexa488-MEK5 binding to MEKK2 WT; actives lie on both sides; binding response (% of control), % at 10 µM; 1.1% of 290,000 active; AID 1531; in the data active = binding response below about 67% or above about 130%
B2AR ag = agonists of human beta-2 adrenergic receptor inducing internalization | P07550 | Am2.2-beta2AR cells, FAP receptor internalization, flow cytometry | response, % (concentration not given with the values) | 0.43% of 340,000 active;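 active = response above a set limit, near 3 SD of response in nonfluorescent compounds, cut at about 42% in these data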
Target sequence (P07550 whole entry, looked up): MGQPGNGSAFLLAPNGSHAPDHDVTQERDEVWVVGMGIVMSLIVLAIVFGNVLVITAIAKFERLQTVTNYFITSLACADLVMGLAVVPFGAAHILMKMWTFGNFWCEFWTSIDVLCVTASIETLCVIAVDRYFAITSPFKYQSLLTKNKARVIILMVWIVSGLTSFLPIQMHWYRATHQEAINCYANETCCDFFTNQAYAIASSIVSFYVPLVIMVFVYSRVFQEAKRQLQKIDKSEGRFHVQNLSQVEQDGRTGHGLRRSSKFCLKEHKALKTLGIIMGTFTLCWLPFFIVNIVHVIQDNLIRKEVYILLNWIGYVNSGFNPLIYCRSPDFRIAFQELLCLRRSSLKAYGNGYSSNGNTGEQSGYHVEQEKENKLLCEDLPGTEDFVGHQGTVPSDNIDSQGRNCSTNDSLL
MEKK2 mut-MEK5 = signal of MEK5 binding to mutant human MEKK2 PB1 domain | AID 1530 | percent response, % at 10 µM | 0.35% of 290,000 active | bead flow cytometry, Alexa488-MEK5 binding to MEKK2 mutant; in the data active = percent response above about 24%, passing the limit was not always enough
Dynein cargo inh = dynein cargo transport inhibition; z-score, hits read low; 0.47% of 220,000 active; 3617.4 mouse cells, GR-EGFP nuclear translocation imaging; test concentration mostly 20 µM; stimulated with dexamethasone, 1 µM; active compounds read low;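 active = plate z-score of nuclear minus cytoplasmic receptor signal below a set negative limit, without overly bright fluorescence or cell loss, cut at about -3.5 in these data, passing the limit was not always enough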;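 note: z-score of nuclear minus cytoplasmic ring GR-EGFP intensity difference per well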
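medium = tetracycline-free induction medium containing charcoal-stripped FBS | also added = 1.0 µM final dexamethasone stimulus | schedule = 48 h induction, 1 h compound, 30 min dex at 37 °C | technique = fixed, Hoechst-stained cells imaged at 10x for EGFP | measure = GR-EGFP nuclear translocation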
MEKK3 PB1 HTS = modulators (inhibitors or enhancers) of MEK5 binding to human MEKK3 PB1 domain; Q99759; bead-based flow cytometry, Alexa488-MEK5 binding to MEKK3; actives lie on both sides; 0 = blocked by unlabeled MEK5, 100 = vehicle; binding response (% of control), % at 10 µM; 1.4% of 290,000 active; AID 1529;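 active = binding response more than 3 SD above or below the average of its plate-row segment, actives on both sides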;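 note: Alexa488 bead fluorescence after subtracting the streptavidin-only scavenger bead signal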
MEKK2wt confirm = raises or lowers MEK5 binding to wildtype human MEKK2, retest. shares compounds with MEKK3 PB1 HTS. bead flow cytometry, Alexa488-MEK5 binding to MEKK2 WT; actives lie on both sides. binding response (% of control), % at 10 µM. 2.4% of 5,900 active. AID 1892; in the data active = binding response below about 16% or above about 210%; inactive = in between
MEKK2mut confirm = signal of MEK5 binding to mutant human MEKK2, retest; shares compounds with MEKK3 PB1 HTS; bead flow cytometry, Alexa488-MEK5 binding to MEKK2 mutant; percent response, % at 10 µM; 2% of 5,900 active; AID 1893; in the data active = percent response mostly above about 71%, no sharp cut-off; inactive = mostly below about 38%;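 note: higher means compound restores mutant binding toward wildtype level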
MEKK3-MEK5 inh = MEKK3-MEK5 PB1 inhibition, single concentration confirmation; shares compounds with MEKK3 PB1 HTS; bead flow cytometry, Alexa488-MEK5 binding to MEKK3; active compounds read low; binding response (% of control), % at 10 µM; 1.8% of 5,900 active; AID 1894;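 active = binding response below 72% of control, or above a set upper limit, though filed actives all read lower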;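 note: 100% = DMSO only wells and 0% = binding blocked by excess unlabeled MEK5; lower values mean stronger disruption of MEK5 binding to MEKK3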
Active calls of the source: *; · = no result given; [ ] = remark or other dose.

SMILES | ATG4B inhibitor | MEKK2 WT-MEK5 | B2AR ag | MEKK2 mut-MEK5 | Dynein cargo inh | MEKK3 PB1 HTS | MEKK2wt confirm | MEKK2mut confirm | MEKK3-MEK5 inh
Cc1nc2c(-c3ccccc3)c(C)nn2c(C)c1CCC(=O)N1CCC2(CC1)OCCO2 | 2 | 101 | 0 | -29 | -0.63 | 44*[inhibitor] | 106 | 0 | 100
COC(=O)C1=C(c2cccc(Cl)c2)C[C@@H]2CC[C@H]1N2C(=O)NCC1CC1 | -2 | · | 0 | · | · | · | · | · | ·
C1=C(c2ccccc2)CCNC1 | 2 | 106 | 1 | 17 | 0.61 | 109 | · | · | ·
C=CCn1c(O)c(/C(C)=N/N2CCCCCC2)c(=O)[nH]c1=O | -5 | 101 | -6 | 1 | -0.43 | 103 | · | · | ·
c1ccc2nc(OCCN3CC3)ccc2c1 | -3 | 181* | · | 32* | -0.32 | 108 | 135 | 15 | 103
Cc1nn(Cc2ccccc2Cl)c(C)c1C(=O)OCC(=O)NC1CCCC(C)C1C (stereo unspecified) | 3 | 104 | -2 | 1 | 1.2 | 141* | 103 | -1 | 101
CCOC(=O)C(O)(c1ccc(NC(=O)Oc2ccccc2)cc1)C(F)(F)F (stereo unspecified) | -13 | 107 | 9 | 3 | 0.0076 | 130* | 107 | 10 | 103
Cc1cc(C)n(-c2ccc(NN=C(C#N)C#N)cc2)n1 | -1 | 43*[inhibitor] | 17 | -57 | -0.22 | 40*[inhibitor] | 94 | -5 | 90
Cc1ccc2c(c1)C1CN(C)CCC1N2C(=O)Nc1cccc(Cl)c1 (stereo unspecified) | -13 | 127 | 11 | 9 | 0.54 | 83 | · | · | ·
CN(C)c1ccc(/C=C/c2cc[n+](C)c3ccccc23)cc1 | 7 | · | -38 | -31 | 0.58 | 70*[inhibitor] | 95 | -4 | 87
NCCc1c[nH]c2ccccc12 | -28 | 138* | 5 | 11 | -0.77 | 92 | 113 | 9 | 103
Cc1[nH]c2ccc(OC(F)(F)F)cc2c1CCNCc1ccc(Cl)cc1 | -7 | 174* | 24 | 37* | · | 101 | 195 | 43 | 106
COc1cc(C)c(CNCCc2c[nH]c3ccccc23)cc1C | -4 | 123 | 7 | 26* | · | 102 | 82 | -3 | 69*
CC(=O)[C@@]1(O)CCC2C3CC=C4C[C@@H](O)CC[C@]4(C)C3CC[C@@]21C (stereo partly specified) | -3 | · | 4 | · | · | · | · | · | ·
Cc1ccsc1C(=O)C1CCCN(Cc2cnc(N3CCCC3)s2)C1 (stereo unspecified) | 23 | 97 | -5 | -11 | -0.0076 | 98 | · | · | ·
COC(=O)C1=C(c2cccc(OCc3ccccc3)c2)C[C@@H]2CC[C@H]1N2C(=O)NCc1ccc(N(C)C)cc1 | -3 | · | -6 | · | · | · | · | · | ·
O=[N+]([O-])c1ccc(C(=Nc2ccccc2)N2CC2)cc1 | 1 | · | 6 | · | · | · | · | · | ·
COc1ccc2c(c1)c(C(=O)CN1CCN(C)CC1)c(C)n2Cc1ccccc1 | -9 | 141* | 2 | 23 | 0.074 | 103 | 163 | 53 | 108
Cc1cc(C(=O)C[N+]23CCN(CC2)CC3)c(C)n1-c1ccc(Br)cc1 | 15 | 158* | 1 | 12 | 1.2 | 146* | 120 | 15 | 106
C#CCN(C)C(C)Cc1ccccc1 (stereo unspecified) | 6 | 61*[inhibitor] | -13 | 3 | 0.54 | 69*[inhibitor] | 99 | -6 | 100
Cc1cc(C=C(C#N)C#N)ccc1N1CCCC1 | -1 | 63*[inhibitor] | -5 | -12 | -0.73 | 82 | 83 | -10 | 92
Cc1ccccc1-c1nc(CS(=O)CC(=O)N2CCC3(CC2)OCCO3)c(C)o1 (stereo unspecified) | -2 | 103 | 2 | 4 | -0.0021 | 105 | · | · | ·
COc1ccc(C(CC(=O)N2CCC3(CC2)OCCO3)NS(=O)(=O)c2ccc(F)cc2)cc1 (stereo unspecified) | -3 | 113 | 10 | 13 | -1.1 | 111 | · | · | ·
CC[n+]1c(/C=C/N(C)c2ccccc2)sc2ccc(Cl)cc21 | -1 | 54*[inhibitor] | 0 | -14 | 1.4 | 83 | 72 | -9 | 88
Fc1ccccc1CNCCc1c[nH]c2ccccc12 | -4 | 107 | -9 | 10 | · | 101 | · | · | ·
SMILES | ATG4B inhibitor | MEKK2 WT-MEK5 | B2AR ag | MEKK2 mut-MEK5 | Dynein cargo inh | MEKK3 PB1 HTS | MEKK2wt confirm | MEKK2mut confirm | MEKK3-MEK5 inh
c1cc2c(cc1[C@H]1OC[C@H]3[C@@H]1CO[C@H]3c1ccc3c(c1)OCO3)OCO2 | 7 | · | 2 | · | · | · | · | · | ·
CC/C(=N\NC(=O)Nc1ccccc1)c1c(O)n(Cc2ccccc2)c(=O)[nH]c1=O | -5 | 118 | 8 | 27 | -0.014 | 132* | 94 | 0 | 101
CC(C)OCCCNC(=O)c1c(N)n(CC2CCCO2)c2nc3ccccc3nc12 (stereo unspecified) | -25 | 99 | -13 | 5 | -1.2 | 106 | · | · | ·
COC(=O)C(O)(c1ccc(NC(=S)NC(=O)c2ccc(Cl)cc2Cl)c(C)c1)C(F)(F)F (stereo unspecified) | 3 | 97 | 5 | -1 | 0.65 | 107 | · | · | ·
CC(C)OP(=O)(OC(C)C)C(O)c1ccc(Br)cc1 (stereo unspecified) | -1 | 108 | 6 | -1 | 0.36 | 149* | 105 | 2 | 104
Cc1ccsc1-c1nc(CSCC(=O)N2CCC3(CC2)OCCO3)c(C)o1 | -7 | 115 | -14 | 6 | -0.91 | 123* | 104 | 3 | 102
Cc1ccc2c(c1)C1CN(C)CCC1N2C(=O)c1ccco1 (stereo unspecified) | 6 | 83 | -4 | -15 | -1.3 | 71*[inhibitor] | 107 | -4 | 100
FC(F)(F)c1ccccc1CNCCc1c[nH]c2ccccc12 | 15 | 103 | -3 | 5 | · | 99 | · | · | ·
COC(=O)C1=C(c2ccc(C(C)=O)cc2)C[C@@H]2CC[C@H]1N2C(=O)NC1CC1 | -8 | · | 2 | · | · | · | · | · | ·
C/C(=N\NC(=O)c1ccccc1)c1c(O)n(Cc2ccccc2)c(=O)[nH]c1=O | 0 | 101 | 0 | 4 | 0.53 | 101 | · | · | ·
CC(C)OP(=O)(OC(C)C)C(O)c1cccnc1 (stereo unspecified) | -10 | 99 | -5 | 0 | 0.94 | 113 | · | · | ·
CC1=C(N2CC2)C(=O)C(CO)=C(N2CC2)C1=O | 5 | · | -3 | · | · | · | · | · | ·
Cc1[nH]c2ccccc2c1C1=CCNCC1 | -3 | 76 | -24 | 144* | 1 | 113 | 107 | 2 | 103
COC(=O)C1=C(c2c(C)noc2C)C[C@@H]2CC[C@H]1N2C(=O)N1CCC(C)CC1 | 2 | · | -3 | · | · | · | · | · | ·

Compound activity from PubChem BioAssay.
